From ChEMBL document CHEMBL1914331, “N-O chemistry for antibiotics: discovery of N-alkyl-N-(pyridin-2-yl)hydroxylamine scaffolds as selective antibacterial agents using nitroso Diels-Alder and ene chemistry” (J Med Chem, 2011)

How the values were obtained:
[1] = system: PC-3; assay: Cytotoxicity against human PC3 cells; format: cell-based
[2] = system: HeLa; assay: Cytotoxicity against human HeLa cells; format: cell-based
[3] = system: Micrococcus luteus; assay: Antimicrobial activity against Micrococcus luteus ATCC 10240 after 24 hrs by Kirby-Bauer agar diffusion assay; format: functional
Method in brief: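 Modified Kirby-Bauer well diffusion. Overnight LB cultures (18–24 h) were standardized in 0.9% saline to 0.5 McFarland and mixed into melted MHII agar at 47–50 °C, giving ~5×10³ CFU/mL. 9 mm wells received 50 µL of 2.0 mM compound in 10:1 MeOH:DMSO. Plates were incubated 24 h at 37 °C, then growth-inhibition zone diameter was measured (mm) by caliper.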

[4] = system: MCF7; assay: Cytotoxicity against human MCF7 cells; format: cell-based

| Compound | Activity [1] | Activity [2] | diameter of the inhibition zone (DIZ) [3] | Activity [4] |
| --- | --- | --- | --- | --- |
| CC(C)O[C@@H]1C=CC[C@H]1N(O)c1ccc(Br)cn1 (racemic) | Non-toxic | Non-toxic | >14 mm | Non-toxic |
| O=Nc1ccc(Br)cn1 | Non-toxic | Non-toxic | <=14 mm | Non-toxic |
| Cc1cc(N=O)no1 | Non-toxic | Non-toxic | <=14 mm | Non-toxic |
| COc1ccc(CON(Cc2ccc(C(F)(F)F)cc2)c2ccccn2)cc1 | Non-toxic | Non-toxic | <=14 mm | Non-toxic |
| C=CCO[C@@H]1C=CCC[C@H]1N(O)c1ccc(Br)cn1 (racemic) | Non-toxic | Non-toxic | >14 mm | Non-toxic |
| Cc1cc(N(O)[C@H]2CC=C[C@@H]2OC(C)(C)C)no1 (racemic) | Non-toxic | Non-toxic | >14 mm | Non-toxic |
| COC1C=C[C@@H](N(O)c2cc(C)on2)C1 (mixture of isomers) | Non-toxic | Non-toxic | >14 mm | Non-toxic |
| CC(C)(C)O[C@@H]1C=C[C@@H](N(O)c2ccc(Br)cn2)CC1 (racemic) | Non-toxic | Non-toxic | >14 mm | Non-toxic |
| CO[C@@H]1C=C[C@@H](N(O)C(=O)Cc2ccccc2)C1 (racemic) | Non-toxic | Non-toxic | <=14 mm | Non-toxic |
| CC(C)O[C@@H]1C=CCC[C@H]1N(O)c1ccc(Br)cn1 (racemic) | Non-toxic | Non-toxic | >14 mm | Non-toxic |
| CO[C@@H]1C=CC[C@H]1N(O)c1ncccc1C (racemic) | Non-toxic | Non-toxic | >14 mm | Non-toxic |
| C=C(CCC=C(C)C)C(CO)N(O)c1ccc(Br)cn1 (racemic) | Non-toxic | Non-toxic | >14 mm | Non-toxic |
| CC1=CCCCC1N(O)c1cc(C)on1 (racemic) | Non-toxic | Non-toxic | >14 mm | Non-toxic |
| CO[C@@H]1C=CCC[C@H]1N(O)C(=O)Cc1ccccc1 (relative stereo) | Non-toxic | Non-toxic | <=14 mm | Non-toxic |
| COc1ccc(CON(Cc2ccc(OC(F)(F)F)cc2)c2ccccn2)cc1 | Non-toxic | Non-toxic | <=14 mm | Non-toxic |
| Cc1cccc(N(O)[C@@H]2CCC=C[C@H]2OC(C)(C)C)n1 (racemic) | Non-toxic | Non-toxic | >14 mm | Non-toxic |
| CC(C)(C)O[C@@H]1C=C[C@@H](N(O)C(=O)Cc2ccccc2)C1 (racemic) | Non-toxic | Non-toxic | <=14 mm | Non-toxic |
| O=C(Cc1ccccc1)N1OC2C=CC1CC2 (racemic) | Non-toxic | Non-toxic | <=14 mm | Non-toxic |
| CO[C@@H]1C=C[C@@H](N(O)C(=O)Cc2ccccc2)CC1 (racemic) | Non-toxic | Non-toxic | <=14 mm | Non-toxic |
